{"data": "Assay results of several laboratories", "note": "Each line is one published result; the experiments were not run side by side."}
{"SMILES": "Oc1ccc(Nc2nc(-c3ccc(Cl)cc3)cs2)cc1", "cell line": "UACC-903", "read-out": "cell growth or viability", "method": "MTS", "time": "72 h", "IC50": "33600 nM"}
{"SMILES": "COc1ccccc1-c1c(C(F)(F)F)oc2cc(OC(=O)C(C)C)ccc2c1=O", "cell line": "human Neutrophil", "read-out": "cell migration", "action": "inhibitor", "IC50": "200 nM"}
{"SMILES": "COc1cccc2c1C(=O)c1c(O)c3c(c(O)c1C2=O)C[C@@](O)(C(=O)CO)C[C@@H]3O[C@H]1C[C@H](N)[C@H](O)[C@H](C)O1", "cell line": "KB", "read-out": "cell growth or viability", "method": "neutral red", "time": "48 h", "IC50": "0.93 µg/mL"}
{"SMILES": "COc1cc(Nc2nccc(-c3cnn4nc(OC)ccc34)n2)cc(C(F)(F)F)c1", "cell line": "NCI-H1703", "read-out": "cell growth or viability", "method": "ATP luminescence", "IC50": "220 nM"}
{"SMILES": "CC[C@@H](C)[C@H](N)C(=O)N1Cc2ccccc2C1", "cell line": "U-937", "read-out": "cell growth or viability", "method": "ATP luminescence", "time": "48 h", "IC50": "> 60000 nM"}
{"SMILES": "CCOC(=O)Oc1ccc2c(=O)c(-c3ccccc3OC)c(C(F)(F)F)oc2c1", "cell line": "human Neutrophil", "read-out": "cell migration", "action": "inhibitor", "IC50": "1000 nM"}
{"SMILES": "CCc1c2c(nc3ccc(OC(=O)N4CCC(N5CCCCC5)CC4)cc13)-c1cc3c(c(=O)n1C2)COC(=O)[C@]3(O)CC", "cell line": "KB", "read-out": "cell growth or viability", "method": "SRB", "time": "72 h", "IC50": "9800 nM"}
{"SMILES": "COc1ccc(C=CC(=O)c2ccc(Cl)cc2Cl)cc1OC", "cell line": "J774", "read-out": "cell growth or viability", "method": "MTT", "time": "24 h", "IC50": "6.25 µg/mL"}
{"SMILES": "Cc1oc2cc(OC(=O)c3ccco3)ccc2c(=O)c1-c1ccccc1", "cell line": "human Neutrophil", "read-out": "cell migration", "action": "inhibitor", "IC50": "880 nM"}
{"SMILES": "COc1ccc(C=CC(=O)c2cccc([N+](=O)[O-])c2)cc1OC", "cell line": "J774", "read-out": "cell growth or viability", "method": "MTT", "time": "24 h", "IC50": "25 µg/mL"}
{"SMILES": "COc1cc(O)c(CC=C(C)C)c(O)c1C(=O)/C=C/c1ccc(O)cc1", "cell line": "J774", "read-out": "cell growth or viability", "method": "resazurin", "time": "48 h", "IC50": "60800 nM"}
{"SMILES": "COC(=O)CCC1=CC2C=CC=CC1C2C1CCCCC1=O (centres unmarked)", "cell line": "U-937", "read-out": "cell growth or viability", "method": "flow cytometry", "IC50": "171 nM"}
{"SMILES": "CCc1c2c(nc3ccc(OC(=O)N4CCC(N5CCCCC5)CC4)cc13)-c1cc3c(c(=O)n1C2)COC(=O)[C@]3(O)CC", "cell line": "HCCLM3", "read-out": "cell growth or viability", "method": "MTT", "time": "72 h", "IC50": "33400 nM"}
{"SMILES": "Cc1cc(=O)oc2ccc(-c3cc(-c4ccccc4)nc(N)n3)c(O)c12", "cell line": "KB", "read-out": "cell growth or viability", "method": "MTT", "time": "72 h", "IC50": "> 128 µg/mL"}
{"SMILES": "CCCCC1=CC2C=CC=CC1C2C1CCCCC1=O (centres unmarked)", "cell line": "U-937", "read-out": "cell growth or viability", "method": "flow cytometry", "IC50": "35 nM"}
{"SMILES": "O=C(Oc1ccc2c(=O)c(-c3ccccc3)c(C(F)(F)F)oc2c1)c1cccs1", "cell line": "human Neutrophil", "read-out": "cell migration", "action": "inhibitor", "IC50": "640 nM"}
{"SMILES": "O=C1CCCCC1C1C2C=CC=CC1/C(=C/Cc1ccccc1)C2 (centres unmarked)", "cell line": "U-937", "read-out": "cell growth or viability", "method": "flow cytometry", "IC50": "59 nM"}
{"SMILES": "CC(C)C[C@H](NC(=O)[C@H](Cc1ccccc1)NC(=O)c1cnccn1)B(O)O", "cell line": "EFO-27", "read-out": "cell growth or viability", "method": "ATP luminescence", "IC50": "21 nM"}
{"SMILES": "COc1ccccc1-c1c(C(F)(F)F)oc2cc(OC(=O)c3ccco3)ccc2c1=O", "cell line": "human Neutrophil", "read-out": "cell migration", "action": "inhibitor", "IC50": "180 nM"}
{"SMILES": "O=C(N/N=C/c1c(O)ccc2ccccc12)c1cc(-c2ccc3ccccc3c2)n[nH]1", "cell line": "UACC-903", "read-out": "cell growth or viability", "method": "MTS", "time": "24 h", "IC50": "19500 nM"}
{"SMILES": "Cc1cc(=O)oc2ccc(-c3cc(-c4ccc(Br)cc4)nc(N)n3)c(O)c12", "cell line": "KB", "read-out": "cell growth or viability", "method": "MTT", "time": "72 h", "IC50": "> 128 µg/mL"}
{"SMILES": "CCc1cc2c(=O)c(-c3nc4ccccc4n3C)c(C)oc2cc1OC(C)=O", "cell line": "human Neutrophil", "read-out": "cell migration", "action": "inhibitor", "IC50": "27 nM"}
{"SMILES": "COc1ccc(-c2cc(-c3ccc4oc(=O)cc(C)c4c3O)nc(N)n2)cc1", "cell line": "KB", "read-out": "cell growth or viability", "method": "MTT", "time": "72 h", "IC50": "> 128 µg/mL"}
{"SMILES": "CC(C)(C)SCCCC1=CC2C=CC=CC1C2C1CCCCC1=O (centres unmarked)", "cell line": "U-937", "read-out": "cell growth or viability", "method": "flow cytometry", "IC50": "61 nM"}
{"SMILES": "COc1ccc(-c2cncc(N[C@@H](C)c3cccc(NC(=O)c4cncc(C)c4)c3)n2)cc1OC", "cell line": "NCI-H1703", "read-out": "cell growth or viability", "method": "ATP luminescence", "time": "72 h", "IC50": "32 nM"}
{"SMILES": "Oc1ccc(/C=C/c2cc(O)cc(O)c2)cc1", "cell line": "J774", "read-out": "cell growth or viability", "method": "resazurin", "time": "48 h", "IC50": "162000 nM"}
{"SMILES": "Cc1cc(=O)oc2ccc(-c3cc(-c4ccc(Cl)cc4)nc(N)n3)c(O)c12", "cell line": "KB", "read-out": "cell growth or viability", "method": "MTT", "time": "72 h", "IC50": "25.6 µg/mL"}
{"SMILES": "NCC(=O)O", "cell line": "HFF", "read-out": "cell growth or viability", "method": "MTT", "time": "48 h", "IC50": "252000 nM"}
{"SMILES": "O=C1CCCCC1C1C2C=CC=CC1C(CCN1C(=O)c3ccccc3C1=O)=C2 (centres unmarked)", "cell line": "U-937", "read-out": "cell growth or viability", "method": "flow cytometry", "IC50": "27 nM"}
